Test results published in ChEMBL document CHEMBL3091351, “The 3,7-diazabicyclo[3.3.1]nonane scaffold for subtype selective nicotinic acetylcholine receptor (nAChR) ligands. Part 1: the influence of different hydrogen bond acceptor systems on alkyl and (hetero)aryl substituents” (Bioorg Med Chem, 2013).
The source made the active and inactive calls. The rule behind the calls is not given here.

What was measured:
[1] = molecular target: T1, Neuronal acetylcholine receptor subunit alpha-7 (Rattus norvegicus, UniProt Q05941); assay: Displacement of [3H]methyllycaconitine from alpha7 nAChR in Sprague-Dawley rat forebrain P2 fraction after 90 mins by liquid scintillation counting analysis
T1 sequence (Q05941 whole entry): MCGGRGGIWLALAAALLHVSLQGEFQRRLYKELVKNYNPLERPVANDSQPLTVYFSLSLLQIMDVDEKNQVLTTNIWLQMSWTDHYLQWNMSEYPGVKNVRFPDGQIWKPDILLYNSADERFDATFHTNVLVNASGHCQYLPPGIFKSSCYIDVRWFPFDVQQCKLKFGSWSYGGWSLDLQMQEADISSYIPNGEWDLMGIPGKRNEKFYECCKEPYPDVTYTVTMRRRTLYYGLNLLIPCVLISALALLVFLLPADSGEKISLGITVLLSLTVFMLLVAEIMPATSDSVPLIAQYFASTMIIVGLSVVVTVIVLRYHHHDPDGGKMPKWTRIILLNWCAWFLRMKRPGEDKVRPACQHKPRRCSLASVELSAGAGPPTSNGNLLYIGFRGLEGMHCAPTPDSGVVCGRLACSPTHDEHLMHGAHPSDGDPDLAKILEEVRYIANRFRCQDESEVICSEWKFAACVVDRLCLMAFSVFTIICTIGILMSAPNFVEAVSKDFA

[2] = molecular target: T2, Neuronal acetylcholine receptor; alpha4/beta2 (Rattus norvegicus, UniProt P09483+P12390); assay: Displacement of [3H]epibatidine from alpha4beta2 nAChR in Sprague-Dawley rat forebrain P2 fraction after 90 mins by liquid scintillation counting analysis
T2 sequence (P09483 whole entry): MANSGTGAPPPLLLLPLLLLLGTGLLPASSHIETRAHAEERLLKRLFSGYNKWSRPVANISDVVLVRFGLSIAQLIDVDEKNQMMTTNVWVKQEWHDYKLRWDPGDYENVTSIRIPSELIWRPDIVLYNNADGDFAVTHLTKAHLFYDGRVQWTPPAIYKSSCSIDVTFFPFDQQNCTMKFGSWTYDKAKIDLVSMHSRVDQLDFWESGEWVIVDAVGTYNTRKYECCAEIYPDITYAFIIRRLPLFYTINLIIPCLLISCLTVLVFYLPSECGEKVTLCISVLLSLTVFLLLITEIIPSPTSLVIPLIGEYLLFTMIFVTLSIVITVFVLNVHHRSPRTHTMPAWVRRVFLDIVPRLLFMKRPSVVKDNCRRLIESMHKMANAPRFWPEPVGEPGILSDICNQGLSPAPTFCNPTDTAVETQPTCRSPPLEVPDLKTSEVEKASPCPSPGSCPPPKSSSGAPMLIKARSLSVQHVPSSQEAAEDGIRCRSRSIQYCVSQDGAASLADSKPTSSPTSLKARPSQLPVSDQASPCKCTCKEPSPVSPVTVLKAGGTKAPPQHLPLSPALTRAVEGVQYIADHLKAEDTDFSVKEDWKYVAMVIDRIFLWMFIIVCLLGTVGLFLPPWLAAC
T2 sequence (P12390 whole entry): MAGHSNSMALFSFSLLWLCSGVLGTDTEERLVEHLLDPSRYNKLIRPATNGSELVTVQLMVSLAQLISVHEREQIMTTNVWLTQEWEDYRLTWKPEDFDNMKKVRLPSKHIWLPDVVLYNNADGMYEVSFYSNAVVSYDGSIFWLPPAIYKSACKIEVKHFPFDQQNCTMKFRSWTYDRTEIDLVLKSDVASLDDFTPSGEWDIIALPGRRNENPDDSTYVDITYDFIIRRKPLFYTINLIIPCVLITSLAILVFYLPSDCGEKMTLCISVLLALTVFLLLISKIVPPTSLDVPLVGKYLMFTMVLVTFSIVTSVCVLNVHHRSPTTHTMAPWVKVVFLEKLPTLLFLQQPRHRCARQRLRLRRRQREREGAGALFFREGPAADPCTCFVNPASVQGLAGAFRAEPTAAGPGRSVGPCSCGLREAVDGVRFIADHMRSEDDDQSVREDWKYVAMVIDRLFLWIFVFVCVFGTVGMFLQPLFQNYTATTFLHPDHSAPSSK
Outline: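 Rat forebrain P2 membranes (60 µg protein) in HSS buffer with 0.5 nM (±)-[3H]epibatidine and 6–9 test concentrations. Incubated 90 min at 22 °C; non-specific binding defined with 300 µM (−)-nicotine. Filtered through PEI-presoaked glass fibre filters and counted by liquid scintillation. Run in duplicate to quadruplicate, with 2–10 independent experiments.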

[3] = Displacement of [3H]epibatidine from alpha3beta4 nAChR in calf adrenal membranes fraction after 90 mins by liquid scintillation counting analysis; type: cell membranes, Bos taurus
Outline: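 Calf adrenal membranes (60–70 µg) in HSS buffer with 0.5 nM (±)-[3H]epibatidine, 6–9 test concentrations, 90 min at 22 °C. Non-specific binding with 300 µM (−)-nicotine. PEI-presoaked glass fibre filtration, liquid scintillation read-out; duplicate to quadruplicate, 2–10 independent experiments.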

[4] = Displacement of [3H]epibatidine from (alpha1)2beta1gammadelta nAChR in Torpedo californica electroplax after 90 mins by liquid scintillation counting analysis; set-up: species or system Tetronarce californica
Outline: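 Torpedo californica electroplax membranes (60–70 µg) incubated with (±)-[3H]epibatidine and 6–9 test concentrations in HSS buffer, 90 min at 22 °C. 300 µM (−)-nicotine defined non-specific binding. PEI-presoaked glass fibre filtration, scintillation counting; duplicate to quadruplicate, 2–10 independent experiments.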

[5] = molecular target: T1, Neuronal acetylcholine receptor subunit alpha-7; assay: Displacement of [3H]methyllycaconitine from alpha7 nAChR in Sprague-Dawley rat brain membrane fraction after 2 hrs by liquid scintillation counting analysis; type: cell membranes
Outline: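 Competition binding on rat forebrain P2 membranes (60–70 µg protein) with [3H]MLA across 6–9 test concentrations. Incubation 120 min at 22 °C; 1 µM MLA defined non-specific binding. Samples filtered on PEI-presoaked glass fibre, scintillation-counted; duplicate to quadruplicate, 2–10 independent experiments.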

[6] = molecular target: T2, Neuronal acetylcholine receptor; alpha4/beta2; assay: Displacement of [3H]nicotine from alpha4beta2 nAChR in Sprague-Dawley rat brain membrane fraction after 2 to 3 hrs by liquid scintillation counting analysis; type: cell membranes
[7] = molecular target: Neuronal acetylcholine receptor subunit alpha-7 (Homo sapiens) (UniProt P36544); assay: Agonist activity at human alpha7 nAChR expressed in Xenopus laevis oocytes at 10 uM incubated for 12 secs followed by compound washout for 181 secs by Two-electrode voltage clamp assay; type: cell-based
Chain of Neuronal acetylcholine receptor subunit alpha-7 (Homo sapiens) (P36544 whole entry, the tested form may be a part): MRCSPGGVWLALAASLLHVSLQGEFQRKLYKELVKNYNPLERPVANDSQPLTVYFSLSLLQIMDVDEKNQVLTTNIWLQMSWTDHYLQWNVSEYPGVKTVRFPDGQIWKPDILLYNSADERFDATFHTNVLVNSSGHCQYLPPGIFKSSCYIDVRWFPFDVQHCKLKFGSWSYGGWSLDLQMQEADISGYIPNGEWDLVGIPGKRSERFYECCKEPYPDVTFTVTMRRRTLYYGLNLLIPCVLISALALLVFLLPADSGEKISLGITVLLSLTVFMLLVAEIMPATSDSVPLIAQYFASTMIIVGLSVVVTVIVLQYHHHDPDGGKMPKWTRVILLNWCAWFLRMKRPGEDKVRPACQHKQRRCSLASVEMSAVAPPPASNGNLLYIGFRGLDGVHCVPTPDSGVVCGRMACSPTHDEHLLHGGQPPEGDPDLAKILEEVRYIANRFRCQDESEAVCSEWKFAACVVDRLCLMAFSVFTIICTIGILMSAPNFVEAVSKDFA
Outline: (§1)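 Stage V oocytes, defolliculated with collagenase, injected with 5–20 ng subunit cRNA and recorded 1–7 days later. Two-electrode clamp at −60 mV in Ringer's with 1 µM atropine, pH 7.2. Perfusion 2 ml/min for α7, 4 ml/min for the others. Test applications were bracketed by ACh controls (30 µM α1β1εδ, 60 µM α7, 100 µM α3β4, 30 µM α4β2).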

[8] = molecular target: Neuronal acetylcholine receptor; alpha4/beta2 (Homo sapiens, UniProt P17787+P43681); assay: Displacement of [3H]nicotine from alpha4beta2 nAChR expressed in human SH-EP1 clonal cell membranes after 2 to 3 hrs by liquid scintillation counting analysis
Chain of Neuronal acetylcholine receptor; alpha4/beta2 (Homo sapiens, UniProt P17787+P43681) (P17787 whole entry): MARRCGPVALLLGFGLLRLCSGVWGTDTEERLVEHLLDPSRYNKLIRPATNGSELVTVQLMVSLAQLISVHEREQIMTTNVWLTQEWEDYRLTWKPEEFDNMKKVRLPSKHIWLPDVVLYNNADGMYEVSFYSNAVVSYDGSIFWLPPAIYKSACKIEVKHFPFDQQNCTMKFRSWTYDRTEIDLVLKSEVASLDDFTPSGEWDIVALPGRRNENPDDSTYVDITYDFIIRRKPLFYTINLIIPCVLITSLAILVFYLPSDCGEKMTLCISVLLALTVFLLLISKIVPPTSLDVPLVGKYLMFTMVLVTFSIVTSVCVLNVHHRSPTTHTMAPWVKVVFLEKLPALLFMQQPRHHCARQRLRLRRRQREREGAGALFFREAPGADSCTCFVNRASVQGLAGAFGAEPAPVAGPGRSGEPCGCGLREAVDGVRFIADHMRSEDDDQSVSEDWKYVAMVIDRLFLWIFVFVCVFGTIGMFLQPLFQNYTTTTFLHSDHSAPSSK
Chain of Neuronal acetylcholine receptor; alpha4/beta2 (Homo sapiens, UniProt P17787+P43681) (P43681 whole entry): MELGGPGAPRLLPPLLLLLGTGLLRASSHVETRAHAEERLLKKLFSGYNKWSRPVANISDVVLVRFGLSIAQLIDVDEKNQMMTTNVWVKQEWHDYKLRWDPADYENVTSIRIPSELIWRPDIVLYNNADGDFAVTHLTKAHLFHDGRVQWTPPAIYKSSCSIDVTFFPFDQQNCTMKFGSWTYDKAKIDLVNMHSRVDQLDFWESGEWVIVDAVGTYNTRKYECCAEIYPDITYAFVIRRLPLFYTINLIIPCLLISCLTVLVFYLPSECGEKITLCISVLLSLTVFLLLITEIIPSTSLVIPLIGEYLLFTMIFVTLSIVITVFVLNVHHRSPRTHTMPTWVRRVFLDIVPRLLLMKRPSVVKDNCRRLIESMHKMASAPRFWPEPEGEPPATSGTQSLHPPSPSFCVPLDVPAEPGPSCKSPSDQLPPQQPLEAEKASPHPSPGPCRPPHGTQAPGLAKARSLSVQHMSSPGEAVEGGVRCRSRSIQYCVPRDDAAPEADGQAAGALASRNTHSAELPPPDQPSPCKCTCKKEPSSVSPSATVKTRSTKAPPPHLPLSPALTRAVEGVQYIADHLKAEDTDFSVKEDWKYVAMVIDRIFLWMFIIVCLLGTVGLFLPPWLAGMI

[9] = molecular target: Neuronal acetylcholine receptor; alpha3/beta4 (Homo sapiens) (UniProt P30926+P32297); assay: Agonist activity at human alpha3beta4 nAChR expressed in Xenopus laevis oocytes at 10 uM incubated for 8 secs followed by compound washout for 241 secs by Two-electrode voltage clamp assay; type: cell-based; outline: as §1

Row | SMILES | Ki [1] | Ki [2] | Ki [3] | Ki [4] | also measured
1 | O=C(c1cccc2ccccc12)N1C[C@@H]2CNC[C@@H](C2)C1 | > 10 µM | > 10000 nM |  |  | 
2 | Cc1ccc(S(=O)(=O)N2C[C@@H]3CNC[C@@H](C3)C2)cc1 | > 10 µM | 858 nM | > 10 µM |  | 
3 | CCN(CC)C(=O)N1C[C@@H]2CNC[C@@H](C2)C1 |  | > 3000 nM |  |  | 
4 | Cc1ccccc1C(=O)N1C[C@@H]2CNC[C@@H](C2)C1 | > 10 µM | > 10000 nM | > 10 µM | > 10 µM | 
5 | O=C(c1cccc(C(F)(F)F)c1)N1C[C@@H]2CNC[C@@H](C2)C1 |  | 147 nM | > 3 µM | > 10 µM | 
6 | O=C(c1ccc(Br)cc1)N1C[C@@H]2CNC[C@@H](C2)C1 | > 10 µM | 138 nM | > 10 µM |  | 
7 | Cc1ccc(C(=O)N2C[C@@H]3CNC[C@@H](C3)C2)cc1 | > 10 µM | 221 nM | > 5 µM | > 10 µM | 
8 | N#Cc1cccc(S(=O)(=O)N2C[C@@H]3CNC[C@@H](C3)C2)c1 | > 10 µM | 970 nM | > 10 µM |  | 
9 | O=C(c1c[nH]c2ccccc12)N1C[C@@H]2CNC[C@@H](C2)C1 | > 10 µM | > 10000 nM | > 10 µM | > 10 µM | 
10 | O=C(c1ccc2ccccc2n1)N1C[C@@H]2CNC[C@@H](C2)C1 |  | > 1000 nM |  | > 10 µM | 
11 | O=C(c1ccc2[nH]ccc2c1)N1C[C@@H]2CNC[C@@H](C2)C1 |  | 1800 nM |  |  | 
12 | CC(C)(C)OC(=O)N1C[C@@H]2CNC[C@@H](C2)C1 | > 5 µM | 45 nM | 1.28 µM | > 10 µM | 
13 | CCC(=O)N1C[C@@H]2CNC[C@@H](C2)C1 | > 2 µM | 4.5 nM | 0.329 µM | > 1 µM | Ki [5]: 795 nM; Ki [6]: 12.2 nM; Activity [7]: Active; Ki [8]: 10.4 nM; Activity [9]: Active
14 | CC(C)(C)c1ccc(C(=O)N2C[C@@H]3CNC[C@@H](C3)C2)cc1 | > 10 µM | > 10000 nM | > 10 µM | > 10 µM | 
15 | CS(=O)(=O)N1C[C@@H]2CNC[C@@H](C2)C1 |  | > 5000 nM |  | > 10 µM | 
16 | O=C(c1ccc(O)cc1)N1C[C@@H]2CNC[C@@H](C2)C1 | > 1 µM | 105 nM |  |  | 
17 | c1ccc(CN2C[C@@H]3CNC[C@@H](C3)C2)cc1 | > 5 µM | > 10000 nM | 0.57 µM | > 10 µM | 
18 | CCN1C[C@H]2C[C@@H](C1)CN(C(C)=O)C2 |  | > 5000 nM |  |  | 
19 | O=C(c1ccnc2ccccc12)N1C[C@@H]2CNC[C@@H](C2)C1 |  | 162 nM | > 5 µM | > 10 µM | 
20 | O=C(c1ccc(Cl)cc1)N1C[C@@H]2CNC[C@@H](C2)C1 | > 10 µM | 130 nM |  |  | 
21 | O=C(c1ccc(F)cc1)N1C[C@@H]2CNC[C@@H](C2)C1 | > 10 µM | 197 nM | > 10 µM | > 10 µM | 
22 | O=C(N1CCC(Cc2ccccc2)CC1)N1C[C@@H]2CNC[C@@H](C2)C1 | > 5 µM | > 10000 nM | > 10 µM | > 5 µM | 
23 | O=C(C1CCCCC1)N1C[C@@H]2CNC[C@@H](C2)C1 | > 10 µM | > 5000 nM | > 5 µM | > 10 µM | 
24 | O=C(c1ccc(Cl)nc1)N1C[C@@H]2CNC[C@@H](C2)C1 |  | 194 nM | > 1 µM |  | 
25 | O=C(c1cccc(F)c1)N1C[C@@H]2CNC[C@@H](C2)C1 |  | 386 nM | > 5 µM | > 10 µM | 
26 | O=C(c1cccc([N+](=O)[O-])c1)N1C[C@@H]2CNC[C@@H](C2)C1 | > 10 µM | > 2000 nM | > 10 µM | > 10 µM | 
27 | O=C(c1cc2ccccc2[nH]1)N1C[C@@H]2CNC[C@@H](C2)C1 | > 10 µM | > 10000 nM | > 10 µM | > 10 µM | 

Row | SMILES | Ki [1] | Ki [2] | Ki [3] | Ki [4] | also measured
28 | O=C(c1cccs1)N1C[C@@H]2CNC[C@@H](C2)C1 | > 10 µM | 17.6 nM | > 10 µM | > 10 µM | 
29 | O=C(c1ccco1)N1C[C@@H]2CNC[C@@H](C2)C1 |  | 21.4 nM | 2.24 µM | > 10 µM | Ki [5]: 15000 nM; Ki [6]: 31 nM; Ki [8]: 9.9 nM
30 | N#Cc1ccc(C(=O)N2C[C@@H]3CNC[C@@H](C3)C2)cc1 | > 10 µM | 20.7 nM | > 10 µM | > 5 µM | 
31 | O=C(c1ccccc1)N1C[C@@H]2CNC[C@@H](C2)C1 | > 10 µM | 454 nM | > 5 µM | > 10 µM | 
32 | O=C(c1cccnc1)N1C[C@@H]2CNC[C@@H](C2)C1 | > 10 µM | 455 nM | > 10 µM | > 10 µM | 
33 | N#Cc1ccc(S(=O)(=O)N2C[C@@H]3CNC[C@@H](C3)C2)cc1 | > 10 µM | 645 nM | > 10 µM |  | 
34 | O=C(c1ccccc1[N+](=O)[O-])N1C[C@@H]2CNC[C@@H](C2)C1 | > 10 µM | > 10000 nM | > 10 µM | > 10 µM | 
35 | O=[N+]([O-])c1ccc(S(=O)(=O)N2C[C@@H]3CNC[C@@H](C3)C2)cc1 | > 10 µM | 135 nM | 5.7 µM | > 10 µM | 
36 | CC(=O)N1C[C@@H]2C[C@@H](CN(C)C2)C1 |  | 200 nM |  |  | 
37 | O=C(c1ccc2cn[nH]c2c1)N1C[C@@H]2CNC[C@@H](C2)C1 |  | 205 nM |  |  | 
38 | O=C(N1CCCC1)N1C[C@@H]2CNC[C@@H](C2)C1 | > 10 µM | > 5000 nM | > 10 µM | > 10 µM | 
39 | CC(C)C(=O)N1C[C@@H]2CNC[C@@H](C2)C1 | > 5 µM | 50.3 nM | 0.828 µM |  | Ki [5]: 645 nM; Ki [6]: 102 nM; Ki [8]: 44.4 nM
40 | O=S(=O)(c1ccccc1)N1C[C@@H]2CNC[C@@H](C2)C1 | > 10 µM | > 5000 nM | > 10 µM |  | 
41 | O=C(c1cccc(Cl)c1)N1C[C@@H]2CNC[C@@H](C2)C1 |  | > 1000 nM |  |  | 
42 | O=C(c1ccc2ncccc2c1)N1C[C@@H]2CNC[C@@H](C2)C1 | > 10 µM | 81.3 nM | > 5 µM |  | 
43 | O=C(c1cncc(Br)c1)N1C[C@@H]2CNC[C@@H](C2)C1 | > 10 µM | 292 nM | > 5 µM | > 10 µM | 
44 | CCCN1C[C@H]2C[C@@H](C1)CN(C(C)=O)C2 |  | > 5000 nM |  |  | 
45 | Cn1cccc1C(=O)N1C[C@@H]2CNC[C@@H](C2)C1 |  | 662 nM |  |  | 
46 | O=C(c1cnccn1)N1C[C@@H]2CNC[C@@H](C2)C1 | > 10 µM | 73.2 nM | > 10 µM | > 10 µM | 
47 | O=S(=O)(c1ccc(Br)cc1)N1C[C@@H]2CNC[C@@H](C2)C1 |  | > 5000 nM |  |  | 
48 | O=C(c1ccc([N+](=O)[O-])cc1)N1C[C@@H]2CNC[C@@H](C2)C1 | 1.73 µM | 15.9 nM | 4.2 µM | > 5 µM | 
49 | O=C(N1CCOCC1)N1C[C@@H]2CNC[C@@H](C2)C1 |  | 3800 nM |  |  | 
50 | O=C(c1ccc2ccccc2c1)N1C[C@@H]2CNC[C@@H](C2)C1 | > 10 µM | 447 nM | > 10 µM |  | 
51 | CN(C)C(=O)N1C[C@@H]2CNC[C@@H](C2)C1 |  | 499 nM | > 1 µM |  | 
52 | O=C(c1ccccc1Cl)N1C[C@@H]2CNC[C@@H](C2)C1 |  | > 10000 nM |  |  | 
53 | COc1ccc(C(=O)N2C[C@@H]3CNC[C@@H](C3)C2)c(OC)c1 | > 5 µM | > 1000 nM | > 5 µM | > 10 µM | 
